In experiment [1] the test system is Escherichia coli. Put plainly: Antibacterial activity against Escherichia coli NKE154 harboring vector expressing acrB deletion mutant. Type of experiment: functional.
The subject of experiment [2] is Escherichia coli. Put plainly: Antibacterial activity against Escherichia coli NKE158 harboring deletion mutation in acrB protein and vector expressing cpxAR gene. The format is functional.
In experiment [3] the test system is Escherichia coli. Put plainly: Antibacterial activity against Escherichia coli NKE1316 harboring deletion mutation in acrB, acrD and mdtABC protein. Type of experiment: functional.
The subject of experiment [4] is Escherichia coli. Put plainly: Antibacterial activity against Escherichia coli NKE1355 harboring deletion mutation in acrB protein and plasmid expressing BAD gene in presence of increasing concentration of arabinose. The format is functional, organism-based. The procedure, abridged:
(§1)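 ΔacrB host carrying empty pBAD33 or pBAD33 with nlpE under the arabinose-inducible PBAD promoter. MICs of oxacillin, cloxacillin, nafcillin, cefamandole, aztreonam, novobiocin, deoxycholate and kanamycin were measured with arabinose at several concentrations from 0 to 10,000 μM. Each MIC determination was repeated at least three times.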

Experiment [5] has as its system Escherichia coli. Put plainly: Antibacterial activity against Escherichia coli NKE128 harboring deletion mutation in acrB and tolC protein. The format is functional.
The subject of experiment [6] is Escherichia coli. Description: Antibacterial activity against Escherichia coli NKE155 harboring deletion mutation in acrB protein and plasmid expressing nlpE gene. The format is functional.
For experiment [7], the system named is Escherichia coli. Description: Antibacterial activity against Escherichia coli NKE156 harboring deletion mutation in acrB protein and vector expressing acrD gene. The format is functional.
Experiment [8] deals with Escherichia coli. Put plainly: Antibacterial activity against Escherichia coli NKE159 harboring deletion mutation in acrB, cpxAR protein and plasmid expressing nlpE gene. Type of experiment: functional.
The subject of experiment [9] is Escherichia coli. Description: Antibacterial activity against Escherichia coli NKE127 harboring deletion mutation in acrB and cpxAR protein. Type of experiment: functional.
The test system of experiment [10] is Escherichia coli. Put plainly: Antibacterial activity against Escherichia coli NKE160 harboring deletion mutation in acrB protein and vector expressing tolC gene. Type of experiment: functional.
Experiment [11] has as its system Escherichia coli. Put plainly: Antibacterial activity against Escherichia coli NKE1367 harboring deletion mutation in acrB, mdtABC protein and plasmid expressing nlpE gene. Type of experiment: functional.
Experiment [12] has as its system Escherichia coli. Description: Antibacterial activity against Escherichia coli NKE96 harboring deletion mutation in acrB protein. The format is functional.
The subject of experiment [13] is Escherichia coli. Description: Antibacterial activity against Escherichia coli NKE1369 harboring deletion mutation in acrB, acrD, mdtABC protein and plasmid expressing nlpE gene. The format is functional.
For experiment [14], the system named is Escherichia coli. Description: Antibacterial activity against Escherichia coli NKE1359 harboring deletion mutation in acrB protein and plasmid expressing BADnlpE gene in presence of increasing concentration of arabinose. Type of experiment: functional, organism-based. Summed up:
as §1

In experiment [15] the test system is Escherichia coli. Put plainly: Antibacterial activity against Escherichia coli NKE161 harboring deletion mutation in acrB protein, vector expressing tolC gene and plasmid expressing nlpE gene. The format is functional.
For experiment [16], the system named is Escherichia coli. Description: Antibacterial activity against Escherichia coli NKE1366 harboring deletion mutation in acrB and vector expressing mdtABC gene. Type of experiment: functional.
For experiment [17], the system named is Escherichia coli. Put plainly: Antibacterial activity against Escherichia coli NKE126 harboring deletion mutation in acrB and acrD protein. Type of experiment: functional.
For experiment [18], the system named is Escherichia coli. Put plainly: Antibacterial activity against Escherichia coli NKE1368 harboring deletion mutation in acrB, acrD and mdtABC genes and carrying empty pHSG398 vector.
The subject of experiment [19] is Escherichia coli. Description: Antibacterial activity against Escherichia coli NKE1365 harboring deletion mutation in acrB and mdtABC protein. Type of experiment: functional.
Experiment [20] has as its system Escherichia coli. Put plainly: Antibacterial activity against Escherichia coli NKE157 harboring deletion mutation in acrB, acrD protein and plasmid expressing nlpE gene. The format is functional.

In general, MIC refers to the smallest concentration in the dilution series that meets the test's criterion for growth inhibition.

Values after ≈ are worked out from the molar mass of the structure shown. Active and inactive are the calls of the source.

Turning to `C[C@H](CCC(=O)O)[C@H]1CC[C@H]2[C@@H]3CC[C@@H]4C[C@H](O)CC[C@]4(C)[C@H]3C[C@H](O)[C@]12C` [DEOXYCHOLIC ACID], the MIC against Escherichia coli [1] is 5000 µg/mL (≈ 12700 µM); in the experiment with Escherichia coli [2], 2500 µg/mL (≈ 6370 µM); in the experiment with Escherichia coli [3] it was 2500 µg/mL (≈ 6370 µM); against Escherichia coli [5] it was 156 µg/mL (≈ 397 µM); in the experiment with Escherichia coli [6], 40000 µg/mL (≈ 102000 µM); in the experiment on Escherichia coli [7] it was 5000 µg/mL (≈ 12700 µM). For the same compound, the MIC in the experiment with Escherichia coli [8] amounted to 2500 µg/mL (≈ 6370 µM); with Escherichia coli [9], 2500 µg/mL (≈ 6370 µM); in the experiment with Escherichia coli [10], 156 µg/mL (≈ 397 µM); against Escherichia coli [11], 10000 µg/mL (≈ 25500 µM); against Escherichia coli [12] it was 5000 µg/mL (≈ 12700 µM); in the experiment with Escherichia coli [13], 2500 µg/mL (≈ 6370 µM). The MIC in the experiment on Escherichia coli [15] came to 156 µg/mL (≈ 397 µM); in the experiment with Escherichia coli [16] it was 5000 µg/mL (≈ 12700 µM); with Escherichia coli [17] it was 5000 µg/mL (≈ 12700 µM); against Escherichia coli [18] it was 2500 µg/mL (≈ 6370 µM); against Escherichia coli [19], 5000 µg/mL (≈ 12700 µM); against Escherichia coli [20] it was 10000 µg/mL (≈ 25500 µM). Moreover, the outcome in the experiment on Escherichia coli [4] was Active. In the experiment on Escherichia coli [14], the outcome was inactive.

On to `CC1(C)S[C@@H]2[C@H](NC(=O)C(C(=O)O)c3ccccc3)C(=O)N2[C@H]1C(=O)O` (some centres undefined) [CARBENICILLIN], for which the MIC against Escherichia coli [1] came to 1 µg/mL (≈ 2.64 µM); with Escherichia coli [2] it was 1 µg/mL (≈ 2.64 µM); in the experiment with Escherichia coli [3] it was 1 µg/mL (≈ 2.64 µM); with Escherichia coli [5], 1 µg/mL (≈ 2.64 µM); in the experiment with Escherichia coli [6] it was 8 µg/mL (≈ 21.1 µM); in the experiment on Escherichia coli [7], 1 µg/mL (≈ 2.64 µM). The MIC in the experiment on Escherichia coli [8] stood at 1 µg/mL (≈ 2.64 µM); in the experiment with Escherichia coli [9] it was 1 µg/mL (≈ 2.64 µM); against Escherichia coli [10], 1 µg/mL (≈ 2.64 µM); with Escherichia coli [11] it was 4 µg/mL (≈ 10.6 µM); with Escherichia coli [12], 1 µg/mL (≈ 2.64 µM); in the experiment with Escherichia coli [13], 1 µg/mL (≈ 2.64 µM). Also, the MIC against Escherichia coli [15] came out at 1 µg/mL (≈ 2.64 µM); against Escherichia coli [16] it was 1 µg/mL (≈ 2.64 µM); against Escherichia coli [17], 1 µg/mL (≈ 2.64 µM); in the experiment on Escherichia coli [18] it was 1 µg/mL (≈ 2.64 µM); in the experiment on Escherichia coli [19] it was 1 µg/mL (≈ 2.64 µM); in the experiment on Escherichia coli [20], 2 µg/mL (≈ 5.29 µM).

As to `NC(=O)OC[C@@H]1[C@H](NC(=O)/C(=N\OCC(=O)O)c2csc(N)n2)C(=O)N1S(=O)(=O)O` [CARUMONAM], the MIC with Escherichia coli [1] stood at 0.031 µg/mL (≈ 0.0665 µM); in the experiment with Escherichia coli [2] it was 0.031 µg/mL (≈ 0.0665 µM); with Escherichia coli [3], 0.031 µg/mL (≈ 0.0665 µM); with Escherichia coli [5], 0.031 µg/mL (≈ 0.0665 µM); against Escherichia coli [6], 0.25 µg/mL (≈ 0.536 µM); against Escherichia coli [7] it was 0.031 µg/mL (≈ 0.0665 µM). Also, the MIC against Escherichia coli [8] stood at 0.031 µg/mL (≈ 0.0665 µM); against Escherichia coli [9] it was 0.031 µg/mL (≈ 0.0665 µM); in the experiment with Escherichia coli [10], 0.031 µg/mL (≈ 0.0665 µM); against Escherichia coli [11] it was 0.13 µg/mL (≈ 0.279 µM); in the experiment on Escherichia coli [12], 0.031 µg/mL (≈ 0.0665 µM); in the experiment on Escherichia coli [13] it was 0.031 µg/mL (≈ 0.0665 µM). Further, the MIC amounted to 0.031 µg/mL (≈ 0.0665 µM) against Escherichia coli [15]; 0.031 µg/mL (≈ 0.0665 µM) against Escherichia coli [16]; 0.031 µg/mL (≈ 0.0665 µM) in the experiment with Escherichia coli [17]; 0.031 µg/mL (≈ 0.0665 µM) with Escherichia coli [18]; 0.031 µg/mL (≈ 0.0665 µM) in the experiment on Escherichia coli [19]; 0.063 µg/mL (≈ 0.135 µM) in the experiment with Escherichia coli [20].

As for `CC1(C)S[C@@H]2[C@H](NC(=O)C(c3ccccc3)S(=O)(=O)O)C(=O)N2[C@H]1C(=O)O` (some centres undefined) [SULBENICILLIN], the minimum inhibitory concentration (MIC) in the experiment with Escherichia coli [1] was 2 µg/mL (≈ 4.83 µM); in the experiment with Escherichia coli [2] it was 1 µg/mL (≈ 2.41 µM); against Escherichia coli [3], 1 µg/mL (≈ 2.41 µM); against Escherichia coli [5] it was 1 µg/mL (≈ 2.41 µM); against Escherichia coli [6], 16 µg/mL (≈ 38.6 µM); against Escherichia coli [7], 1 µg/mL (≈ 2.41 µM). Besides, the MIC with Escherichia coli [8] was 1 µg/mL (≈ 2.41 µM); with Escherichia coli [9], 1 µg/mL (≈ 2.41 µM); against Escherichia coli [10], 1 µg/mL (≈ 2.41 µM); against Escherichia coli [11], 8 µg/mL (≈ 19.3 µM); in the experiment on Escherichia coli [12], 2 µg/mL (≈ 4.83 µM); in the experiment on Escherichia coli [13] it was 1 µg/mL (≈ 2.41 µM). The MIC in the experiment with Escherichia coli [15] amounted to 1 µg/mL (≈ 2.41 µM); in the experiment with Escherichia coli [16], 2 µg/mL (≈ 4.83 µM); against Escherichia coli [17], 1 µg/mL (≈ 2.41 µM); in the experiment with Escherichia coli [18], 1 µg/mL (≈ 2.41 µM); with Escherichia coli [19], 2 µg/mL (≈ 4.83 µM); in the experiment on Escherichia coli [20] it was 2 µg/mL (≈ 4.83 µM).

For the origin of these results see ChEMBL document CHEMBL1255456, “Effect of NlpE overproduction on multidrug resistance in Escherichia coli” (2010).
